Assay outcomes: PubChem, several laboratories
In the library only some 0.97% were active in any assay of this set; here they are far more common.
A3A deaminase: blocks human APOBEC3A ssDNA deamination | inhibition, % at 20 µM | 330,000 compounds, 0.41% hits | P31941 | recombinant A3A, FAM/TAMRA ssDNA deamination fluorescence;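 active means at least 40% inhibition at 20 µM here, with at most 30% in a related deaminase screen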;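 further: plate controls were A3A with DMSO for no effect and wells lacking A3A enzyme for full effect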
A3G deaminase: inhibitors of human APOBEC3G DNA deaminase | recombinant A3G, ssDNA deamination FAM/TAMRA fluorescence | 330,000 compounds, 0.28% hits | Q9HC16 | inhibition, % at 20 µM;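 active means inhibition of at least 40% at 20 µM, with no more than 30% in the related APOBEC3A deaminase screen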;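 further: plate controls were DMSO wells with A3G for no effect and wells lacking A3G enzyme for full effect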
JMJD2C inh: blocks human GASC-1 demethylase activity. GST-JMJD2C(1-420) H3K9me3 demethylation, DELFIA europium. inhibition, % at 2.35 µM. 330,000 compounds, 0.069% hits;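 active means more than half of a compound's replicate wells show inhibition beyond 50%, single wells judged on their own value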;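 further: signal counts dimethyl H3K9 product captured on neutravidin plate; 0% = median of DMSO wells and 100% = 0.3 times that DMSO median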
UCH37 DUB inh: human UCH37 deubiquitinating enzyme inhibition | AID 588478 | 330,000 compounds, 0.33% hits | Q9Y5K5 | purified proteasome/UCH37, Ub-AMC cleavage fluorescence | inhibition, % (no concentration beside the values);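 active means mean inhibition over replicate wells above about 20%, limit read from the data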;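 further: 0% = compound-free wells with enzyme and 100% = wells lacking proteasome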
Target sequence (Q9Y5K5 whole entry, looked up): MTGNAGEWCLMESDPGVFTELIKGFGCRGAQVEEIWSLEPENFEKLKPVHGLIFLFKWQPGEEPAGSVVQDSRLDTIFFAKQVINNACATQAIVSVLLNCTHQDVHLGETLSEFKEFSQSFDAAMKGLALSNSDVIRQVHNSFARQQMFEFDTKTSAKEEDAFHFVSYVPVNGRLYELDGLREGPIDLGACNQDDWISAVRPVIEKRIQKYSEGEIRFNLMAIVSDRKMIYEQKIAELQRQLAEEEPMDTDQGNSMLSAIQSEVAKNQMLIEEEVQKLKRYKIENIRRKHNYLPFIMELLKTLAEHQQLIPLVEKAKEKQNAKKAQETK
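Material: human UCH37 enzyme supplied as purified proteasome complex. Measure: % inhibition of Ub-AMC cleavage fluorescence. Medium: pH 7.4 Tris-HCl (50 mM) with ovalbumin, ATP-MgCl2, DTT. Times: 30 min preincubation with enzyme, 25 min cleavage at room temperature. Detection: AMC fluorescence intensity at 355/460 nm.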
APOBEC3G confirm: confirmation of human APOBEC3G DNA deaminase inhibitors; shares compounds with A3G deaminase; recombinant A3G ssDNA deaminase, UDG/FAM-TAMRA fluorescence; inhibition, % at 20 µM; 890 compounds, 72% hits; AID 493152;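 active means inhibition reaching a set limit in any replicate at 20 µM, the limit being 80% of the first screen's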
UDG A3G counter: inhibits E. coli UDG, flagging false APOBEC3G inhibitors; shares compounds with A3G deaminase; UDG counterscreen, FAM/TAMRA oligo fluorescence; inhibition, % at 20 µM; 710 tested, under 10 active; AID 504715;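 active means compounds giving 40% or more inhibition at 20 µM in any one of the three replicates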;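 further: plate controls were DMSO wells with UDG and oligo for no effect and DMSO wells lacking both for full effect; inhibitors lower the FAM signal released by uracil excision and alkaline cleavage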
Target sequence (P12295 whole entry, looked up): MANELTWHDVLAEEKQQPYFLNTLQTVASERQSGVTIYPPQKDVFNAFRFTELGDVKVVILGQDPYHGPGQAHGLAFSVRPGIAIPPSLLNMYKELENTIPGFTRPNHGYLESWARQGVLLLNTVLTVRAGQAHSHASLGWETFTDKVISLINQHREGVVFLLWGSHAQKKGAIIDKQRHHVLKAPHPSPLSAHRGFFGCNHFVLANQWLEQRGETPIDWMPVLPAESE
UCH37 reconfirm: UCH37 Ub-AMC cleavage inhibition, confirmed; shares compounds with UCH37 DUB inh; Proteasome-bound UCH37, Ub-AMC cleavage fluorescence; inhibition, % at 20 µM; 480 compounds, 27% hits;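 active means average inhibition over replicates above about 50%, so the earlier screening hit is confirmed, limit read from the data; inactive means the rest, counted as false positives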;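 further: based on cleavage rate fitted by regression over a 30 min kinetic read; 0% = proteasome plus Ub-AMC and 100% = Ub-AMC without proteasome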
Active calls of the source: *; ? = inconclusive; / = not tested or not shown.

SMILES	A3A deaminase	A3G deaminase	JMJD2C inh	UCH37 DUB inh	UCH37 reconfirm	others
CCOC(=O)c1cccc(NC(=O)Cn2cc3c(n2)CCC(C)C3)c1 (stereo not given)	2	47*	-2	2	/	APOBEC3G confirm=-2
O=C1C(N2CCOCC2)=C(n2nnc3ccccc32)C(=O)c2ccccc21	-1	-1	-6	72*	88*
O=C(O)c1ccc(S(=O)(=O)/N=C2\C=C(Nc3ccccc3F)C(=O)c3ccccc32)cc1	1	-8	-2	93*	99*
COC(=O)C1=C(COc2ccccc2)NC(=O)NC1c1ccc(Cl)cc1 (stereo not given)	-2	48*	-5	5	/	APOBEC3G confirm=3;UDG A3G counter=-2
CN(CC(=O)Nc1ccc(F)cc1)CC(=O)N(C)C1(C#N)CCCCC1	-4	-6	3	2	/
Brc1ccsc1C=NNc1ccccc1	/	/	/	4	/
CC(=NNC(=S)NC1CCCCC1)c1ccc(C#N)cc1	/	/	/	6	/
O=S(=O)(Nc1cc(Sc2ncn[nH]2)c(O)c2ccccc12)c1ccccc1	-2	61*	/	38*	70*	APOBEC3G confirm=89*;UDG A3G counter=-1
COc1ccccc1-c1coc2cc(O)cc(O)c2c1=O	-2	-7	4	48*	-6
CC(=O)Nc1ccc(NC2=C/C(=N/S(=O)(=O)c3cccs3)c3ccccc3C2=O)cc1	-2	-5	25	/	/
Cc1cccc(C)c1OCc1n[nH]c(=S)n1N	3	40*	2	1	/	APOBEC3G confirm=54*;UDG A3G counter=-3
COc1cc(C2Nn3c(nnc3-c3ccccc3OC)S2)ccc1O (stereo not given)	-1	45*	3	9	/	APOBEC3G confirm=82*;UDG A3G counter=-2
Cc1c(O)cc2c(c1O)C(=O)CC(c1ccc(O)cc1)O2 (stereo not given)	29	56*	-2	2	/	APOBEC3G confirm=69*
C=C(C)C(=O)Nc1cccc(C2=NOC3(C2)C[C@@H](C(N)=O)N(C(=O)C2(C)CC2)C3)c1 (stereo not given in full)	21	89*	19	4	/	APOBEC3G confirm=94*
NC1=C(Br)C(=O)c2ccccc2C1=O	0	0	4	34*	50
O=c1cc(-c2ccc(O)cc2)oc2c(O)c(O)c(O)c(O)c12	29	1	/	69*	22
CN(C)CCN(Cc1ccc(Cl)cc1)c1ccccn1	1	-6	-15	/	/
Cc1cc(C)c2c(CC(=O)NN(C)C)coc2c1	0	-8	1	5	/
O=S(=O)(NCc1ccc(F)cc1)c1ccccc1Br	-2	-6	1	35*	-11
COc1ccccc1/C=C/C=Nn1c(-c2ccco2)n[nH]c1=S	/	/	/	4	/
CCCCCc1ccc(OCCCC[n+]2ccccc2)c(CCCCC)c1	1	1	?	9	/
CCOc1cccc(C=NN2CCN(c3ccc(Cl)cc3)CC2)c1O	/	/	/	4	/
C#CCOCCOCCOCCNc1nc(N2CCN(C(=O)Cn3cc(CCO)nn3)CC2)nc(N2CCN(C(=O)[C@H]([C@@H](C)O)n3cc(CCCCN)nn3)CC2)n1	-1	-4	-1	38*	19
CC(=NNC(=O)CN1CCN(S(=O)(=O)c2ccc(C)cc2)CC1)c1ccncc1	/	/	/	1	/
Nc1cccc2c1C(=O)N(Cc1cccc(Cl)c1)C2=O	4	-8	-3	-95	/
SMILES	A3A deaminase	A3G deaminase	JMJD2C inh	UCH37 DUB inh	UCH37 reconfirm	others
COc1ccc(-c2nnc(SCC(=O)Nc3ccc(C)cc3)n2C)cc1	-1	-4	-4	3	/
S=c1[nH]nc(-c2ccc(Cl)cc2)n1-c1ccc(Cl)cc1	0	4	4	1	/
CC(C)Cn1c(-c2nn(C)cc2Cl)n[nH]c1=S	-9	26	0	6	/
O=[N+]([O-])c1cc(C=NO)ccc1SCc1ccccc1Cl	/	/	/	4	/
O=C1OC(c2ccc3ccccc3c2O)(c2ccc3ccccc3c2O)c2ccccc21	/	/	/	26*	-36
CC1(c2ccccc2Cl)NC(=O)N(CC(=O)NCCC2=CCCCC2)C1=O (stereo not given)	-1	-6	33	34*	56*
O=C1NN(c2cccc(Br)c2)C(=O)/C1=C/c1ccc(-c2cc([N+](=O)[O-])ccc2O)o1	28	16	4	31*	67*
O=S(=O)(c1ccccc1)N(F)S(=O)(=O)c1ccccc1	1	46*	4	0	/	APOBEC3G confirm=53*;UDG A3G counter=-2
Cc1ccc(/C=C/C(=O)NC2CCCCCCC2)o1	10	50*	8	3	/	APOBEC3G confirm=38*;UDG A3G counter=-3
CS(=O)(=O)c1ccc(NC(=O)CCCc2nc3ccccc3c(=O)[nH]2)cc1	10	-2	-4	0	/
Cc1ccc(C(=O)ON=Cc2ccc(N3CCCCC3)c([N+](=O)[O-])c2)cc1	/	/	/	40*	-2
CCOC(=O)c1c(NC(=O)c2ccccc2C(=O)O)sc2c1CCCC2	2	0	5	6	/
CN1CCS/C1=C\C=C1/SC(=S)N(CC(=O)O)C1=O	/	/	-3	39*	38
O=c1[nH]c(=S)[nH]c2c1C(c1ccc(Br)cc1)c1c([nH]c(=S)[nH]c1=O)O2	/	/	-4	27*	38
CCOC(=O)c1sc(=S)n(CC)c1N	0	-9	30	52*	25
CCCC[n+]1ccn(C2=C([O-])c3ccccc3C(=O)/C2=N\S(=O)(=O)c2ccccc2)c1	3	0	-5	41*	32
C=CCn1c(C(C)NC(=O)c2ccc(C)cc2)n[nH]c1=S (stereo not given)	1	6	-2	1	/
CCOc1ccc(C=NNc2ccc(S(=O)(=O)Nc3ccccc3C(=O)O)cc2[N+](=O)[O-])cc1OC	5	0	/	44*	75*
COc1cc([N+](=O)[O-])ccc1-c1ccc(/C=C2\C(=O)ON=C2c2ccccc2)o1	/	/	/	34*	18
CCOc1ccc(CN2C(=O)c3ccccc3C2=O)cc1C(=O)Nc1nnc(SCC)s1	1	-2	2	-3	/
CCNC(=S)NN=C(C)c1ccc2c(c1)OCCO2	/	/	/	5	/
Cc1cccc2cc(C=NNC(=O)c3ccccc3O)c(Cl)nc12	/	/	/	0	/
NC(=S)n1[nH]c(-c2ccccc2)c(N=Nc2ccccc2C(=O)N2CCOCC2)c1=O	-3	-3	-118	54*	6
O=C1c2ccccc2C(=O)c2c1cccc2-n1nnc2ccccc21	9	12	5	0	/
Cc1ccsc1/C=N/n1c(-c2ccccn2)n[nH]c1=S	1	60*	-3	/	/	APOBEC3G confirm=63*;UDG A3G counter=1
Cc1ccc(C(=O)Nc2sc(C)c(C)c2C(=O)c2ccccc2)cc1	3	40*	7	4	/	APOBEC3G confirm=29*;UDG A3G counter=-3
Cc1cc(C)c(S(=O)(=O)/N=C2/C=C(Sc3ncn[nH]3)C(=O)c3ccccc32)cc1C	/	/	29	/	/
O=C(c1ccccc1)N1CCC(=O)N1c1ccccc1	-2	40*	3	-2	/	APOBEC3G confirm=4;UDG A3G counter=6
